Measured values reported in article PMC10085944 (Clinical Pharmacokinetics, 2023).
Like-named read-outs stand apart in the source and are kept apart here.

How the values were obtained:
[1] = Safety and tolerability assessment in the Phase 1 renal impairment trial; format: in vivo, human
In short: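 Subjects admitted the day before a single 10 mg SC abdominal dose, kept on site for the first 3 days, then seen as outpatients daily to Day 8, with follow-up on Day 11. Ongoing monitoring covered AE recording (MedDRA preferred terms), vital signs, 12-lead ECGs, clinical laboratory tests, physical examinations and injection-site reactions.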

[2] = SC; slow release of M1 and M2 from the SC depot; cited from earlier work
[3] = cited from earlier work
[4] = SBS patients; dose reduction by 50% recommended; cited from earlier work

Substance: Glepaglutide
- serious AEs, deaths, or AEs leading to trial withdrawal ([1]; 16 subjects, single SC dose glepaglutide 10 mg): no serious AEs, deaths, or AEs leading to trial withdrawal
- total number of AEs (all non-serious and mild) ([1]; reported in 3 of 16 subjects, single SC dose 10 mg): 6
- overall safety and tolerability ([1]; single SC dose 10 mg, normal renal function and severe renal impairment or ESRD): safe and well tolerated
- effective half-life [2]: 88.3 h

Substance: native GLP-2: 33-amino acid intestinal growth factor secreted in response to nutrient intake
- half-life ([3]; native GLP-2, in vivo): 5 to 7 min

Substance: teduglutide
- half-life ([3]; teduglutide): approximately 2 h
- AUC0–∞ and Cmax in moderate or severe renal impairment/ESRD [4]: elevated
